Compound activity from PubChem BioAssay.
PAX8 inh HTS = inhibitors of PAX8-driven TPO luciferase reporter, primary screen, RMG-I cells, single concentration; hit rate 1.2% among 360,000; inhibition, % at 12.6 µM; AID 652154, 2013; SteadyGlo, 24 h;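 active = mean replicate inhibition at least 60% with every replicate also reaching 60%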;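 also: luciferase light reporting Pax8 driven TPO promoter activity; plate controls were median of neutral control wells for no effect and mitoxantrone controls for full effect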
CDK5 p35 inh = inhibitors of human CDK5/p35 kinase, primary screen, biochemical, single concentration | Recombinant CDK5/p35, ADP-Glo luminescence, 60 min | AID 488839, 2010 | hit rate 0.01% among 330,000 | Cyclin-dependent kinase 5 (Homo sapiens) + Cyclin-dependent kinase 5 activator 1 (Homo … | inhibition, % at 10 µM;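 active = highest replicate inhibition of at least 50% and at least 75% of replicates reaching 50%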;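 also: plate controls were DMSO neutral control for no effect and GW8510 at 10 µM for full effect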
Target sequence (Q00535 whole entry, looked up): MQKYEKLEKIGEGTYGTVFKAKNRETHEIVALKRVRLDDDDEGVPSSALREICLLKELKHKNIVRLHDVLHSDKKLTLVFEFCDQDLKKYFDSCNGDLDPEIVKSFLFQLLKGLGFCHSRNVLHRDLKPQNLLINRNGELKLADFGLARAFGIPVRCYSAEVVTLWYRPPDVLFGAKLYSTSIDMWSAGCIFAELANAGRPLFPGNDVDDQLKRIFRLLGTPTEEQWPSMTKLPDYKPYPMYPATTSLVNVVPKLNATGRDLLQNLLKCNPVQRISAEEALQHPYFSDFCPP
Target sequence (Q15078 whole entry, looked up): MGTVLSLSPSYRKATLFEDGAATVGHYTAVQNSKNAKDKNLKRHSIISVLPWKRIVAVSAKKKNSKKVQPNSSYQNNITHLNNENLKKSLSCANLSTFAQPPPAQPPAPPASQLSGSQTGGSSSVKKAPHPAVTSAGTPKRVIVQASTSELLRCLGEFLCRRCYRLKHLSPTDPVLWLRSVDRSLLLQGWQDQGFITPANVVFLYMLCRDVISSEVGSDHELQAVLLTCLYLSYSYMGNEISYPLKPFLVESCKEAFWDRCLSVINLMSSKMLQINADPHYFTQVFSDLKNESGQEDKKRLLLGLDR
dFosB activator = activators of delta FosB homodimer, primary screen, biochemical, fluorescence polarization, TAMRA-CDK5 oligo, single point | Protein FosB (Mus musculus), P13346 | purified delta FosB; percent of positive-control signal above neutral wells | activation, % at 25 µM | hit rate 0.99% among 340,000 | AID 493131, 2011;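 active = mean activation above about 17%, with every replicate also reaching it, limit read from the data, passing the limit was not always enough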
Env fusion inh = inhibitors of HIV-1 Env-driven cell-cell fusion, primary screen, HeLa-JRFL effector, CEM21 target cells, luciferase; hit rate 1.1% among 360,000; inhibition, % at 12.3 µM;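 active = mean replicate inhibition score of at least 50 and every replicate individually at or above 50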;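 also: 0% = plate neutral controls and 100% = maraviroc near 300 nM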
Cneo AK release = Cryptococcus neoformans cell lysis inducers, primary screen, AK release luminescence, single concentration; lysis activity, % at 15 µM; AID 651654, 2012; hit rate 0.2% among 360,000; C. neoformans lysis, adenylate kinase release luminescence, 4 h; normalised: neutral wells 0, clomiphene wells 100;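 active = mean lysis activity across replicates of at least 80%, whatever share of replicates individually reach that level; inactive = mean lysis activity below 80%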
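Schedule: static 4 h at 37 °C with compound, 1 h detection; system: C. neoformans cells; benchmarks: Clomiphene as positive control; buffer or medium: fresh YPD medium; measure: luminescence rise reflecting yeast cell lysis; measured by: luminescent adenylate kinase detection reagent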
INS-1E GSIS act = GLuc luminescence reporter in INS-1E cells, primary screen for activators of glucose-dependent secretion of insulin; INS-1E GLuc reporter insulin secretion, 2-3 h; activation, % at 16.6 µM; hit rate 0.61% among 370,000;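 active = lowest replicate activation of at least 40%, so every replicate reaches that level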;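 also: 0% = median of neutral control wells and 100% = median of IBMX positive control wells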
Starred values were filed as active, the others as inactive; nt = no result given; [ ] = dose if it differs, or a comment. Hits are enriched below; roughly 2.9% of the tested compounds scored in any of these assays.

SMILES	PAX8 inh HTS	CDK5 p35 inh	dFosB activator	Env fusion inh	Cneo AK release	INS-1E GSIS act
COc1ccc(NC(=O)C[C@H]2CC[C@H]3[C@@H](COc4ccc(NC(C)=O)cc4C(=O)N3C)O2)cc1	-5.6	nt	nt	-9.4[16.7 µM]	-7.2	-1.5
Cc1ccc(C(=O)NC(=S)Nc2ccc(-c3cc4ccccc4oc3=O)cc2)c(C)c1	nt	-2.7	3.4	nt	-1.4	nt
COc1ccccc1CNC(=O)C[C@H]1C[C@@H]2c3cc(NC(=O)Nc4ccc(C(F)(F)F)cc4)ccc3O[C@@H]2[C@@H](CO)O1	-7.9	nt	nt	19.6[16.7 µM]	-3.2	-16.2
C[C@@H]1CCCCO[C@@H](CN(C)C(=O)Nc2ccc(F)cc2)[C@H](C)CN([C@H](C)CO)C(=O)c2cc(NC(=O)NC3CCCCC3)ccc2O1	59.4	nt	nt	15.6[16.7 µM]	1.9	-16.5
C/C=C/c1ccc2c(c1)O[C@@H](CN(C)Cc1cccc(F)c1)[C@H](C)CN([C@@H](C)CO)S2(=O)=O	nt	nt	nt	6.5[16.7 µM]	-10.7	16.3
O=S(=O)(Nc1ccc(-c2ccc3nncn3n2)cc1)c1ccccc1Cl	-2.7	1.2	5.5	-13.8	nt	40.5*
CCCNC(=O)N[C@H]1CC[C@H](CCn2cc(C3CCCCC3)nn2)O[C@@H]1CO	2.2	nt	nt	21.8[16.7 µM]	-3.5	-2.7
C[C@H](CO)N1C[C@H](C)[C@H](CN(C)Cc2ccccc2)Oc2c(NC(=O)Nc3ccc4c(c3)OCO4)cccc2C1=O	-2.7	nt	nt	65.2*[16.7 µM]	-6.6	-6.3
COC(=O)c1sccc1NC(=S)N1CCN(C)CC1	-5.0	2.2	-0.8	-3.3	nt	41.9*
CO[C@H]1CN(C)C(=O)c2ccc(NC(=O)C3CC3)cc2OC[C@@H](C)N(CC2CC2)C[C@H]1C	-11.9	nt	nt	nt	-2.0	7.0
C=C1C(=O)[C@]23C[C@H]1CC[C@H]2[C@]1(C)[C@@H](OC(C)=O)CC[C@@](C)(C(=O)O)[C@H]1C[C@@H]3O	100.6*	nt	nt	1.2	0.7	84.3*
COc1ccc(-c2ccccc2C2Cc3nnccc3CN2)cc1 (configuration not stated)	72.0*	nt	nt	20.2	nt	nt
CC(=O)c1cccc(NC(=O)Nc2cnn(Cc3ccc(Cl)cc3Cl)c2)c1	nt	-7.1	4.9	64.3*	-3.9	nt
COc1ccccc1CNC(=O)c1cc(-c2ccccc2C)n(CC2CC(c3cccc([N+](=O)[O-])c3)=NO2)n1 (configuration not stated)	10.9	-1.0	-0.7	59.8*	2.2	-14.8
CO[C@@H]1CN(C)C(=O)c2ccc(NC(=O)NC3CCCCC3)cc2OC[C@@H](C)N(CCc2ccccc2)C[C@H]1C	65.6*	nt	nt	nt	-2.7	-0.9
CCOC(=O)c1ccc(NC(=O)Cn2ncc(Cl)c(Cl)c2=O)cc1	94.7*	-0.4	-7.4	-196.1	nt	-4.1
Cc1noc(C)c1NC(=O)Nc1ccc2c(c1)C(=O)N([C@H](C)CO)C[C@H](C)[C@@H](CN(C)C(=O)CCCN(C)C)OCCCC[C@H](C)O2	-17.9	nt	nt	-22.4[16.7 µM]	51.5	4.2
C[C@H]1CN([C@@H](C)CO)C(=O)Cc2cc(NC(=O)Nc3ccc(C(F)(F)F)cc3)ccc2O[C@@H]1CN(C)Cc1ccccc1	33.4	nt	nt	82.0*[16.7 µM]	-1.2	-17.1
CCCN1[C@@H]2c3ccc(/C=C/c4ccccc4)c(=O)n3C[C@H]1[C@H](CO)[C@H]2C(=O)NCc1ccccn1	nt	nt	nt	nt	-2.3	-2.3
COc1ccccc1C(=O)Nc1c2c(nn1-c1cccc(C)c1C)CS(=O)(=O)C2	nt	-0.1	1.7	-84.0	-1.3	58.5*
Cc1ccc(NC(=S)NNc2ncc(C(F)(F)F)cc2Cl)cc1	15.5	0.2	-8.0	3.4	4.3	-28.0
C[C@@H]1CCCCO[C@@H](CN(C)Cc2ccncc2)[C@@H](C)CN([C@@H](C)CO)C(=O)c2cc(NS(=O)(=O)c3ccc(F)cc3)ccc2O1	4.9	nt	nt	2.5[16.7 µM]	-3.0	-7.2
Cc1cc(C2=NNC(=NC3CC3)SC2)c(C)n1-c1ccccc1F	102.1*	6.1	4.3	55.9*	nt	6.6
CCCCn1c(=O)n(C)c(=O)c2c3c(sc21)COC(C)(C)C3	nt	-3.6	-12.3	nt	4.3	44.9*
O=C(C[C@@H]1C[C@H]2c3cc(NS(=O)(=O)c4ccc(F)cc4)ccc3O[C@H]2[C@H](CO)O1)NCc1ccccc1	47.6	nt	nt	-23.3[16.7 µM]	-1.8	-19.6
SMILES	PAX8 inh HTS	CDK5 p35 inh	dFosB activator	Env fusion inh	Cneo AK release	INS-1E GSIS act
COc1ccc(F)cc1C(=O)C1CCCN(C(=O)c2ccc(C(C)=O)s2)C1 (configuration not stated)	11.6	-1.4	-3.7	10.0	-3.9	76.1*
COc1ccc(C(=O)NC(=S)NNC(=O)COc2ccccc2)cc1	109.3*	-5.5	0.0	3.9	nt	-2.8
Cc1ccc(NS(=O)(=O)c2ccc(-c3cnc(C4CC4)o3)cc2)cc1	21.4	0.6	-5.5	-63.3	-1.0	-0.5
C[C@@H]1CN([C@H](C)CO)S(=O)(=O)c2ccc(C#Cc3cccc(F)c3)cc2O[C@H]1CN(C)C(=O)NC1CCCCC1	67.9*	nt	nt	-6.8[16.7 µM]	0.4	-27.9
C/C=C/c1ccc2c(c1)O[C@H](CN(C)C(=O)NC1CCCCC1)[C@H](C)CN([C@@H](C)CO)S2(=O)=O	-5.7	nt	nt	56.2*[16.7 µM]	6.8	-15.1
CCN(CC)CCN(C(=O)CCS(=O)(=O)c1ccccc1)c1nc2cc(OC)c(OC)cc2s1	11.8	1.5	-4.6	-5.5	2.0	0.7
C[C@@H]1CN([C@H](C)CO)S(=O)(=O)c2ccc(C#CC3CCCC3)cc2O[C@@H]1CN(C)C(=O)Nc1cc(F)ccc1F	70.2*	nt	nt	-19.8[16.7 µM]	2.2	-29.2
CO[C@H]1CN(C)C(=O)c2cc(NC(=O)Nc3ccccc3F)ccc2OC[C@H](C)N(Cc2ccccc2C(=O)O)C[C@@H]1C	8.6	nt	nt	nt	0.6	3.6
C[C@@H]1CCCCO[C@H](CN(C)C(=O)c2ccncc2)[C@@H](C)CN([C@H](C)CO)C(=O)c2cc(NS(C)(=O)=O)ccc2O1	nt	nt	nt	-1.9[16.7 µM]	-4.3	11.3
CO[C@H]1CC[C@@H]2CCOc3c(C#N)cccc3C(=O)N(C)C[C@H](C)C(=O)N(C)C[C@@H]1O2	10.3	nt	nt	-5.5[16.7 µM]	25.3	-7.0
COc1ccc2c3c([nH]c2c1)[C@@H](CO)N(Cc1ccncc1)CC31CCN(C(=O)c2cccnc2)CC1	nt	nt	nt	15.1[16.7 µM]	nt	-5.0
Fc1cccc(CCN2CCNC[C@@H]2Cc2ccccc2)c1	-6.4	-0.4	1.9	7.3	-0.8	nt
COc1ccc(S(=O)(=O)N(C)C[C@@H]2OCCCC[C@@H](C)Oc3ccc(NC(=O)C4CCCCC4)cc3C(=O)N([C@H](C)CO)C[C@@H]2C)cc1	13.5	nt	nt	-9.1[16.7 µM]	1.7	16.3
O=C(O)CCN1c2ccccc2Sc2ccccc21	-17.6	0.5	-6.5	-1.3	2.3	68.8*
